Measurements reported in PubChem BioAssay.
Records with an inconclusive call do not appear. Calls of active or inactive are those of the source.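 How the source made its calls, unless noted: active means cell viability at or below a set limit in both duplicate runs, the limit being the all-compound median minus 4 SD (cut at about 23% in these data, passing the limit was not always enough); inconclusive means no clear call, values can overlap the other calls; inactive means the rest.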

Key:
[1] = OD615 S. cerevisiae growth inhibition, permissive medium, pilot counter-assay, permissive growth control for S. cerevisiae lifespan shortening project (AID 705;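 active means growth inhibition above 25% in both replicates, a cutoff set 3 SD above the mean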); settings: OD615, 24 h, at 10 µM, hits give high values
Method in brief: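 assay system = Saccharomyces cerevisiae strain carrying genetically modified DeaD replicative-lifespan system | medium = SC raffinose/galactose permissive medium | dosing = 10 µM single dose, 0.25% DMSO | schedule = 24 h compound exposure at 30 °C after 4 h pre-growth | measured by = OD at 615 nm | read-out basis = growth inhibition from lowered OD615 after 24 h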

[2] = Restrictive medium S. cerevisiae growth inhibition, OD615, pilot screen of yeast lifespan reduction project, restrictive growth control (AID 706;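 active means growth inhibition above a set limit, 3 SD over mean compound inhibition, in both replicates, cut at about 43% in these data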;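 further: modified DeaD lifespan yeast strain shifted to restrictive glucose medium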); settings: OD615, 48 h, at 10 µM, hits give high values
Method in brief: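 Buffer or medium: CSMM-D glucose medium. Material: genetically modified Saccharomyces cerevisiae, DeaD replicative lifespan assay strain. Times: 48 h compound exposure at 30 °C. Measured by: optical density at 615 nm.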

[3] = viability gain of MRP-1-high H69AR cells under doxorubicin, pilot screen, MRP-1 activator project, CellTiter-Glo, duplicate (AID 807;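 active means viability increase at or above a cutoff of the median across tested compounds plus 3 SD, cut at about 8.5% in these data, passing the limit was not always enough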;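 further: compound pretreatment 18-22 h then 72 h combined with doxorubicin; 0% = doxorubicin alone and 100% = vehicle without doxorubicin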); settings: H69AR viability with doxorubicin, CellTiter-Glo luminescence; at 10 µM; hits give high values
[4] = growth suppression of beta-catenin knockout HCT116, pilot screen, human colon tumor cells (AID 823); settings: CellTiter-Glo, 60 h, at 10 µM, hits give low values;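 further: 0% = wells killed by 20 µM Hyamine and 100% = untreated DMSO cell wells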
[5] = growth suppression of PTEN-deleted HCT116, pilot screen, cell-based, HCT116 clonal line, CellTiter-Glo (AID 824;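 active means viability at or below 27.92% in each of two runs, the all-compound median minus 4 SD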;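 further: 0% = 20 µM Hyamine control and 100% = vehicle cell control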); settings: 60 h, at 10 µM, hits give low values
[6] = inhibitors of the yeast RAM network, pilot screen, dse1pr::URA3 reporter, 5-FOA selection (AID 869;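 active means inhibition over a set limit, the all-compound mean plus 3 SD, in both replicate runs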;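 further: 0% = DMSO wells with no growth and 100% = 10 µM 1-NA-PP1 with full growth; RAM network block rescues cells from 5-FOA so hits raise OD615 growth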); settings: S. cerevisiae dse1pr::URA3 5-FOA growth, OD615, 2 d; at 10 µM; hits give high values; strain carries analog-sensitive mutant Cbk1 kinase
[7] = RAM signaling pathway blockade in yeast – S. cerevisiae, Pdr1DBD-CYC8 efflux-inhibited sensitized strain, primary screen (AID 1298;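 active means RAM network inhibition above 8.4% in each of two replicates, 3 SD over the compound average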;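 further: 0% = DMSO untreated cells without growth and 100% = 10 µM 1-NA-PP1 full growth; higher means more yeast growth rescued from 5-FOA killing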); settings: S. cerevisiae cbk1-as DSE1-URA3 strain, 5-FOA growth OD615, 2 d; at 50 µM; hits give high values

COc1ccc(Cl)cc1C(=O)N(Cc1nc(-c2cccc(C)c2)no1)C(C)C
inactive: growth inhibition [1] -18.4% | growth inhibition [2] -10.7% | viability increase [3] 0.87% | viability [4] 58.8% | viability [5] 57.6% | inhibition [6] 2.31% | RAM network inhibition [7] 8.49%

COc1ccc(-c2nc(CS(=O)CC(=O)NCc3cccnc3)c(C)o2)cc1OC (configuration not stated)
inactive: growth inhibition [1] -1.92% | growth inhibition [2] -2.94% | viability increase [3] -2.64% | viability [4] 99.5% | viability [5] 94.8% | inhibition [6] 1.42% | RAM network inhibition [7] 0.68%

O=C(Nc1ccncc1)c1ccc2c(c1)OCCO2
inactive: growth inhibition [1] 1.55% | growth inhibition [2] -11.1% | viability increase [3] 0.93% | viability [4] 85.6% | viability [5] 84% | inhibition [6] 1.98% | RAM network inhibition [7] 5.5%

Cc1cc(C)n(-c2nc3ccccc3nc2Nc2ccc(CC(=O)O)cc2)n1
inactive: growth inhibition [1] 5.73% | growth inhibition [2] -0.88% | viability increase [3] -1.81% | viability [4] 98.8% | viability [5] 95.5% | inhibition [6] -1.14% | RAM network inhibition [7] -2.71%

Cc1ccc(Cn2c(CN3CC(C)OC(C)C3)nc3c2c(=O)n(C)c(=O)n3C)cc1 (configuration not stated)
inactive: growth inhibition [1] -5.45% | growth inhibition [2] -10.8% | viability increase [3] -1.28% | viability [4] 96.1% | viability [5] 95.1% | inhibition [6] 2.09% | RAM network inhibition [7] 1.95%

O=C(C1CCC(Cn2c(=O)[nH]c3ccccc3c2=O)CC1)N1CCN(c2ccccc2)CC1 (configuration not stated)
inactive: growth inhibition [1] -14.3% | growth inhibition [2] -1.08% | viability increase [3] 2.93% | viability [4] 82.6% | viability [5] 67.6% | inhibition [6] 1.81% | RAM network inhibition [7] 6.69%

CC(CCc1ccccc1)NC(=O)C1CCN(C(=O)c2sccc2-n2cccc2)CC1 (configuration not stated)
inactive: growth inhibition [1] -4.79% | growth inhibition [2] 0.295% | viability increase [3] 2.68% | viability [4] 93.8% | viability [5] 89.3% | inhibition [6] 1.75% | RAM network inhibition [7] 2.14%

Cc1ccc(-c2nc(CSCC(=O)N3CCN(c4ccccn4)CC3)c(C)o2)cc1
inactive: growth inhibition [1] -5.27% | growth inhibition [2] 15.5% | viability increase [3] -2.65% | viability [5] 44.5% | inhibition [6] 1.56% | RAM network inhibition [7] -0.57%
active: viability [4] 20.3%

CN(C)S(=O)(=O)c1ccc(C(=O)Nc2nc(-c3cccs3)cs2)cc1
active: viability [5] 20%
inactive: growth inhibition [1] -5.6% | growth inhibition [2] -13.7% | viability increase [3] -1.56% | viability [4] 49.8% | inhibition [6] 4.17% | RAM network inhibition [7] 5.01%

COc1ccccc1N1CCN(c2cc(C)nc3nc(C)nn23)CC1
inactive: growth inhibition [1] -9.41% | growth inhibition [2] -13.6% | viability increase [3] -4.75% | viability [4] 85.7% | viability [5] 83.6% | inhibition [6] 2.03% | RAM network inhibition [7] -0.21%

COC(=O)c1ccccc1NC(=O)CSc1nc(N)cc(N)n1
inactive: growth inhibition [1] -11.6% | growth inhibition [2] 5.95% | viability increase [3] -2.46% | viability [4] 94.1% | viability [5] 98.3% | inhibition [6] 0.39% | RAM network inhibition [7] -0.05%

COc1cccc(C(=O)Nc2nnc(-c3ccc(F)cc3)o2)c1
inactive: growth inhibition [1] -12.2% | growth inhibition [2] -0.875% | viability increase [3] -3.38% | viability [4] 29% | viability [5] 32% | inhibition [6] 0.4% | RAM network inhibition [7] 0.21%

CCC(=O)c1ccc(CCCCCC(=O)O)s1
inactive: growth inhibition [1] 4.35% | growth inhibition [2] -7.41% | viability increase [3] -0.1% | viability [4] 98.2% | viability [5] 98.7% | inhibition [6] 1.34% | RAM network inhibition [7] 3.2%

COC(=O)c1cc(-c2ccc(Br)cc2)on1
inactive: growth inhibition [1] 1.85% | growth inhibition [2] 1.59% | viability increase [3] -2.76% | viability [4] 102% | viability [5] 96.6% | inhibition [6] 0.09% | RAM network inhibition [7] 1.79%

COc1cccc(NC(=O)CN2C(=O)COc3ccc(Cl)cc32)c1
inactive: growth inhibition [1] -12.2% | growth inhibition [2] -17.7% | viability increase [3] -0.8% | viability [4] 90% | viability [5] 84.7% | inhibition [6] 0.405% | RAM network inhibition [7] 0.31%

COCCN1C(=O)C(CC(=O)Nc2ccc(C(=O)O)cc2)SC1=Nc1ccccc1 (configuration not stated)
inactive: growth inhibition [1] -12.5% | growth inhibition [2] -19.2% | viability increase [3] -2.07% | viability [4] 96.4% | viability [5] 97.6% | inhibition [6] 2.39% | RAM network inhibition [7] 2.48%

Cc1cc(C(C)(C)C)ccc1OCCN(C)C
inactive: growth inhibition [1] -2.25% | growth inhibition [2] -9.14% | viability increase [3] 0.25% | viability [4] 94.2% | viability [5] 94.9% | inhibition [6] 1.58% | RAM network inhibition [7] 2.2%

CCOc1ccc(C(=O)NCc2ccncc2)cc1OCC
inactive: growth inhibition [1] 8.96% | growth inhibition [2] 7.73% | viability increase [3] -0.92% | viability [4] 92.9% | viability [5] 90% | inhibition [6] 2.33% | RAM network inhibition [7] 0.83%

CC(=O)N1CCc2cc(C(=O)CN3CCCCC3)ccc21
inactive: growth inhibition [1] -6.58% | growth inhibition [2] -8.28% | viability increase [3] -2.19% | viability [4] 99% | viability [5] 94.7% | inhibition [6] 0.435% | RAM network inhibition [7] 1.91%

CCOCCCNC(=O)C(NC(=O)c1ccc2c(c1)OCO2)c1ccc(OC)cc1 (configuration not stated)
inactive: growth inhibition [1] -12.5% | growth inhibition [2] -24.3% | viability increase [3] -2% | viability [4] 101% | viability [5] 96.3% | inhibition [6] 1.6% | RAM network inhibition [7] 3.11%

Cn1c(C(=O)NCCCN2CCN(c3cccc(Cl)c3)CC2)cc2c(=O)n(C)c3ccccc3c21
inactive: growth inhibition [1] -2.52% | growth inhibition [2] -0.835% | viability increase [3] -2.92% | viability [4] 59.9% | viability [5] 59% | inhibition [6] -0.02% | RAM network inhibition [7] 7.94%

CCOC(=O)C1=C(C)NC2=C(C(=O)CCC2)C1c1cc(OC)ccc1OC (configuration not stated)
inactive: growth inhibition [1] -10.6% | growth inhibition [2] -12.8% | viability increase [3] -1.47% | viability [4] 94.1% | viability [5] 96.3% | inhibition [6] 1.73% | RAM network inhibition [7] 7.52%

CCOC(=O)C1=C2N(C)c3ccccc3N2CCC1=O
inactive: growth inhibition [1] 8.71% | growth inhibition [2] 4.85% | viability increase [3] -3.21% | viability [4] 97.5% | viability [5] 93.8% | inhibition [6] 1.9% | RAM network inhibition [7] -0.41%

CC(C)(Oc1ccc(Cl)cc1)C(=O)Nc1cccnc1
inactive: growth inhibition [1] -4.86% | growth inhibition [2] -6.65% | viability increase [3] -3.43% | viability [4] 92.6% | viability [5] 83.1% | inhibition [6] 0.405% | RAM network inhibition [7] 1.94%

O=c1oc(-c2cccnc2)nc2ccccc12
inactive: growth inhibition [1] -8.07% | growth inhibition [2] -3.38% | viability increase [3] -0.21% | viability [4] 107% | viability [5] 96.1% | inhibition [6] 0.595% | RAM network inhibition [7] -0.11%

CCOC(=O)C1CCN(C(=O)CN(c2ccc(OC)cc2)S(=O)(=O)c2c(C)nn(C)c2C)CC1
inactive: growth inhibition [1] -3.58% | growth inhibition [2] -3.18% | viability increase [3] -0.02% | viability [4] 98.7% | viability [5] 104% | inhibition [6] 1.46% | RAM network inhibition [7] 2.69%

COCC(C)NC(=O)c1cc(-c2ccc(O)cc2)on1 (configuration not stated)
inactive: growth inhibition [1] -1.88% | growth inhibition [2] 4.68% | viability increase [3] -3.12% | viability [4] 105% | viability [5] 100% | inhibition [6] 2.48% | RAM network inhibition [7] 0.94%

CCOC(=O)N1CCN(C(=O)Cn2c(=O)sc3ccccc32)CC1
inactive: growth inhibition [1] -1.79% | growth inhibition [2] -7.62% | viability increase [3] -0.84% | viability [4] 100% | viability [5] 97.6% | inhibition [6] 1.68% | RAM network inhibition [7] 5.71%

C=CCNc1ncnc2c1cnn2-c1cccc(C)c1
inactive: growth inhibition [1] 8.9% | growth inhibition [2] 1.8% | viability increase [3] -1.03% | viability [4] 101% | viability [5] 98.5% | inhibition [6] 3.21% | RAM network inhibition [7] 0.06%

CCN(Cc1ccccc1)C(=O)Cn1cc2c(n1)CCCC2
inactive: growth inhibition [1] -5.23% | growth inhibition [2] -2.12% | viability increase [3] 1.91% | viability [4] 94% | viability [5] 92.5% | inhibition [6] 2.06% | RAM network inhibition [7] -1.27%

O=C(Cn1ncc2c1-c1ccccc1OC2)N1CCN(Cc2ccc3c(c2)OCO3)CC1
inactive: growth inhibition [1] -1.44% | growth inhibition [2] 10.4% | viability increase [3] -3.39% | viability [4] 84.7% | viability [5] 90.2% | inhibition [6] 1.9% | RAM network inhibition [7] 2.06%

COc1ccccc1NC(=O)CSc1nnc(Cn2c(=O)sc3ccccc32)n1C
inactive: growth inhibition [1] -3.61% | growth inhibition [2] 5.22% | viability increase [3] -4.11% | viability [4] 100% | viability [5] 87.9% | inhibition [6] 2.21% | RAM network inhibition [7] 4.37%

Cc1nccc2[nH]c(=O)c(C(=O)NC3CCN(Cc4ccccc4)CC3)cc12
inactive: growth inhibition [1] -0.105% | growth inhibition [2] -8.34% | viability increase [3] -3.81% | viability [4] 104% | viability [5] 93.9% | inhibition [6] 1.82% | RAM network inhibition [7] 7.9%

COc1cc2c(=O)n(Cc3ccccc3)c(=O)n(CC(=O)NCC3CCCO3)c2cc1OC (configuration not stated)
inactive: growth inhibition [1] -2.89% | growth inhibition [2] -0.925% | viability increase [3] -0.67% | viability [4] 97.9% | viability [5] 94.1% | inhibition [6] 2.3% | RAM network inhibition [7] 3.29%

Cc1nn(Cc2nc(-c3cccs3)no2)c(C)c1Br
inactive: growth inhibition [1] 0.735% | growth inhibition [2] 12% | viability increase [3] -1.13% | viability [4] 103% | viability [5] 101% | inhibition [6] 1.93% | RAM network inhibition [7] 3.61%

Cc1onc(-c2ccccc2Cl)c1C(=O)NCCN1Cc2ccccc2C1=O
inactive: growth inhibition [1] -0.695% | growth inhibition [2] 4.3% | viability increase [3] -4.11% | viability [4] 102% | viability [5] 90.5% | inhibition [6] 0.375% | RAM network inhibition [7] 0.31%
